From PubChem BioAssay
Most compounds without a hit are left out; they make up all but 1.5% or so of the library.
CSN inh = inhibitors of CSN-mediated cullin deneddylation, primary screen, biochemical, fluorescence polarization, uHTS; COP9 signalosome complex subunit 5 (Homo sapiens), Q92905; Purified CSN, SCF-Nedd8-OG deneddylation; inhibition, % at 12.5 µM; 0.38% of 360,000 active; AID 651999, 2013;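 active means pattern-corrected inhibition above about 35%, with an unprinted fluorescence ratio check between 0.5 and 1.5, limit read from the data, passing the limit was not always enough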;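 further: 0% = enzyme with substrate and 100% = substrate without enzyme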
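Test system: Human Csn5 produced in HEK293T cells | Compound: 12.5 µM single point | Times: 90 min, room temperature | Signal: Fluorescence polarization readout | Read-out basis: % inhibition of substrate cleavage by Csn5 | Controls: no-enzyme wells high, enzyme-with-substrate wells low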
Rpn11 block = Rpn11 (PSMD14) deubiquitinase inhibitors, primary screen, biochemical, fluorescence polarization, uHTS; 0.59% of 360,000 active; 26S proteasome non-ATPase regulatory subunit 14 (Homo sapiens), O00487; inhibition, % at 20 µM; human 26S proteasome, Ub4-pepOG fluorescence polarization; 20S core pre-blocked with epoxomicin;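 active means inhibition at 20 µM, scaled to each plate's controls, above about 33%, limit read from the data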
Target sequence (O00487 whole entry, looked up): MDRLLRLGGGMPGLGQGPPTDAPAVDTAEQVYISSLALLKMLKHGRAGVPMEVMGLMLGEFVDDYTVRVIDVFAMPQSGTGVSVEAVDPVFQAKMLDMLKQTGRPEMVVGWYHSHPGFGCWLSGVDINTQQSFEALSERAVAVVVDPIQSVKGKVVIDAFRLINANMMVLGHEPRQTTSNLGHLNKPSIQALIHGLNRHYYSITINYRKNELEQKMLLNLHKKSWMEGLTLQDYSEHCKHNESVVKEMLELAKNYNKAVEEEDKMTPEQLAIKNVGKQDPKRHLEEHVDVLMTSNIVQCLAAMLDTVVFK
HNF4A DNA FP = change in binding of human HNF4A to DNA, primary screen, biochemical, fluorescence polarization, FITC-DNA; activity change, % at 10 µM; 1 h; 0.3% of 360,000 active; AID 1224865, 2016; in the data active means activity change above about 30%, passing the limit was not always enough
TPT1 inh = Candida albicans TPT1 enzyme inhibitors, primary screen, biochemical, fluorescence polarization | tRNA 2'-phosphotransferase TPT1 (Candida albicans SC5314) | recombinant caTPT1, FP RNA substrate dephosphorylation | inhibition, % at 5 µM | 0.81% of 300,000 active | AID 1962, 2009;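 active means inhibition above the mean of all tested compounds plus 3 SD, set per screening campaign, cut at about 24% in these data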;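 further: plate controls were DMSO alone for no effect and ferristatin control at 100 nM for full effect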
TPT1 inh confirm = Candida albicans TPT1 inhibitors, confirmation, biochemical, fluorescence polarization, triplicate; recombinant caTPT1, RNase T1 coupled; AID 2149, 2009; shares compounds with TPT1 inh; inhibition, % at 5 µM; 74% of 2,400 active;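 active means inhibition above the primary screen limit, the mean inhibition of all tested compounds plus 3 SD, cut at about 25% in these data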
RNase T1 inh = RNase T1 inhibitors, counter-screen for TPT1 inhibitor project, biochemical, fluorescence polarization; 83% of 2,400 active; shares compounds with TPT1 inh; AID 2153, 2009; inhibition, % at 5 µM; RNase T1 cleavage, 1536-well;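 active means inhibition above the solvent-only control well mean plus 3 SD, limit set per screening run, cut at about 23% in these data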;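 further: plate controls were DMSO wells with enzyme for no effect and wells without RNase T1 for full effect; inhibitors block cleavage so intact labeled substrate keeps polarization high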
Target sequence (P00651 whole entry, looked up): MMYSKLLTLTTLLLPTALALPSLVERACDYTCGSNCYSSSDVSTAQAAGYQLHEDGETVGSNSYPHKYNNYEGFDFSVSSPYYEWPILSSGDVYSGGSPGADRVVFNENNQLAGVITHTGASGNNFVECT
Rpn11 inh conf = Rpn11 (PSMD14) deubiquitinase inhibitors, confirmation, biochemical, fluorescence polarization, single concentration. purified human 26S proteasome, Ub4-pepOG fluorescence polarization; proteasome pretreated with epoxomicin. 29% of 1,900 active. AID 602318, 2012. inhibition, % at 20 µM. shares compounds with Rpn11 block
MMP-2 counter-1 = MMP-2 enzyme inhibition, confirmation, counter-screen for RPN11 inhibitor project, biochemical, fluorescence, single concentration. inhibition, % at 20 µM. 4% of 1,900 active. AID 602330, 2012. recombinant MMP-2, FRET peptide cleavage fluorescence. shares compounds with Rpn11 block;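 further: human MMP-2 activated beforehand with APMA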
Thrombin FP = bovine thrombin protease inhibition, confirmation, counter-screen for Rpn11 inhibitor project, biochemical, fluorescence polarization, single concentration; shares compounds with Rpn11 block; bovine thrombin cleavage of Ub4-pepOG; inhibition, % at 20 µM; 13% of 1,900 active; AID 602333, 2012;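 active means mean inhibition at least 40% at 20 µM, or signal 3 deviations below plate average, so some actives read negative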;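 further: plate controls were thrombin with DMSO for no effect and buffer wells lacking thrombin for full effect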
CSN deneddyl val = Csn5 deneddylation inhibitors, confirmation, biochemical, fluorescence polarization, single concentration, SCF-Nedd8OG substrate; 62% of 540 active; inhibition, % at 16.6 µM; Csn5 deneddylation of SCF-Nedd8OG, 90 min; shares compounds with CSN inh; in the data active means inhibition above about 50%;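 further: 0% = DMSO with enzyme and 100% = no enzyme wells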
MMP-2 counter-2 = MMP-2 protease inhibition counter-screen, confirmation, counter-screen for CSN deneddylation inhibitor project, biochemical, fluorescence, single concentration | shares compounds with CSN inh | recombinant MMP-2, FRET substrate fluorescence, 60 min | inhibition, % at 16.6 µM | 33% of 540 active | AID 720655, 2013;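 active means corrected plate-normalized z-score of 5 or more, or -5 or less, or inhibition of 15% or more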;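 further: plate controls were DMSO wells with enzyme for no effect and buffer wells lacking MMP-2 for full effect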
Thrombin counter = thrombin (bovine) inhibition, counter-screen for CSN hits; shares compounds with CSN inh; bovine thrombin cleavage of Ub4-pepOG, fluorescence polarization; inhibition, % at 16.6 µM; 49% of 540 active; AID 720656;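 active means inhibition at or above a set limit, with a fluorescence interference ratio between 0.5 and a set maximum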
Numbers without * were called inactive. Unless noted, no stated cut-off is given here; in the data, active means inhibition above about 40%; inactive means the rest.

Results for C=CCN1C(=O)NC(=O)/C(=C/C=C/c2ccccc2)C1=O ?
CSN inh: 2.8; Rpn11 block: 30.4; HNF4A DNA FP: 20.0

Results for O=C1NC(=O)N(Cc2ccccc2)C(=O)/C1=C\C=C\c1ccco1 ?
CSN inh: 80.6*; Rpn11 block: 50.4*; HNF4A DNA FP: 18.0; TPT1 inh: 60.1*; TPT1 inh confirm: 46.1*; RNase T1 inh: 63.1*; Rpn11 inh conf: 28.5; MMP-2 counter-1: 11.2; Thrombin FP: 20.6; CSN deneddyl val: 60.5*; MMP-2 counter-2: 2.4; Thrombin counter: 27.2*

What do the screens show for `O=c1[nH]c(=O)n(Cc2ccco2)c(O)c1/C=N/N1CCCCCC1`?
CSN inh: 6.2; Rpn11 block: 0.6; HNF4A DNA FP: -0.1; TPT1 inh: 0.3

What do the screens show for `CCN(CC)c1ccc(N=Cc2c(O)n(Cc3ccco3)c(=O)[nH]c2=O)cc1`?
CSN inh: 62.0*; HNF4A DNA FP: 101.6; TPT1 inh: 45.3*; TPT1 inh confirm: 64.0*; RNase T1 inh: 68.8*; MMP-2 counter-2: -14.2; Thrombin counter: 25.1*

What do the screens show for `O=C1NC(=O)N(Cc2ccco2)C(=O)/C1=C/C=C/c1ccco1`?
CSN inh: 45.8*; Rpn11 block: 140.8*; HNF4A DNA FP: -30.8; TPT1 inh: 35.0*; TPT1 inh confirm: 39.4*; RNase T1 inh: 54.0*; CSN deneddyl val: 47.6; MMP-2 counter-2: 26.1*; Thrombin counter: 20.0*

What do the screens show for `N#Cc1c(/N=C/c2c(O)n(Cc3ccco3)c(=O)[nH]c2=O)sc2c1CCCC2`?
CSN inh: 42.9*; Rpn11 block: 22.3; HNF4A DNA FP: -3.0; TPT1 inh: 44.3*; TPT1 inh confirm: 8.1; RNase T1 inh: 13.7; CSN deneddyl val: 73.4*; MMP-2 counter-2: 10.0; Thrombin counter: -2.0

Results for C=CCN1C(=O)/C(=C/c2ccc(Br)s2)C(=O)NC1=S ?
CSN inh: 37.3*; HNF4A DNA FP: -5.6; TPT1 inh: 27.6*; TPT1 inh confirm: 15.1; RNase T1 inh: 23.7*; CSN deneddyl val: 81.0*; MMP-2 counter-2: 12.5; Thrombin counter: 3.1
